Columns and labels:
[1] = Selectivity index, ratio of CC50 for human HuH7 cells to EC50 for Hepatitis C virus subtype 1a replicons; assay type: toxicity, cell-based, Huh-7; details: read-out: Ratio CC50/EC50
[2] = test system: HepG2; assay: Cytotoxicity against human HepG2 cells incubated for 3 days by XTT assay; assay type: functional, cell-based; details: HepG2, 72 h
In short: (§1)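 Cell viability read by a metabolic XTT tetrazolium method after 3-day incubation of cells with compound. Values are from 2–4 independent experiments.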

[3] = Toxicity against human HuH7 cells incubated for 3 days by CellTiter 96 AQueous One Solution cell proliferation assay; assay type: cell-based, Huh-7
[4] = Selectivity index, ratio of CC50 for human HuH7 cells to EC50 for Hepatitis C virus subtype 1b replicons; assay type: toxicity, cell-based, Huh-7; details: read-out: Ratio CC50/EC50
[5] = test system: Hepatitis C virus; assay: Antiviral activity against Hepatitis C virus subtype 1a replicons infected in human HuH7 cells assessed as reduction in viral RNA levels by Rt-PCR; assay type: functional, organism-based, Hepacivirus hominis; details: Huh-7
[6] = test system: HL-60; assay: Cytotoxicity against human HL60 cells incubated for 3 days by XTT assay; assay type: functional, cell-based; details: HL-60, 72 h; in short: as §1
[7] = Cytotoxicity against human HeLaS3 cells incubated for 3 days by XTT assay; assay type: functional, cell-based; details: HeLa S3, 72 h; in short: as §1
[8] = test system: CCRF-CEM; assay: Cytotoxicity against human CCRF-CEM cells incubated for 3 days by XTT assay; assay type: functional, cell-based; details: 72 h; in short: as §1
[9] = test system: Hepatitis C virus; assay: Antiviral activity against Hepatitis C virus subtype 1b replicons infected in human HuH7 cells assessed as reduction in viral RNA levels by Rt-PCR; assay type: functional, organism-based, Hepacivirus hominis; details: genotype 1b, Huh-7
[10] = test system: DU-145; assay: Cytostatic activity against human DU145 cells incubated for 3 days by SRB assay; assay type: functional; details: DU-145, 72 h
[11] = test system: NCI-H23; assay: Cytostatic activity against human NCI-H23 cells incubated for 3 days by SRB assay; assay type: functional; details: NCI-H23, 72 h
[12] = Cytostatic activity against human Hs578 cells incubated for 3 days by SRB assay; assay type: functional; details: Hs578, 72 h
[13] = test system: HCT-116; assay: Cytostatic activity against human HCT116 cells incubated for 3 days by SRB assay; assay type: functional; details: HCT-116, 72 h

Row | Structure (SMILES) | selectivity ratio [1] | IC50 [2] | CC50 at 72 h [3] | selectivity ratio [4] | EC50 [5] | IC50 [6] | IC50 [7] | IC50 [8] | EC50 [9] | GI50 [10] | GI50 [11] | GI50 [12] | GI50 [13]
1 | Nc1ncnc2c1c(I)cn2[C@@H]1O[C@H](CO)[C@@H](O)[C@@H]1O | < 10 | 6.12 µM | 9.97 µM | < 10 | 1.39 µM | 6.44 µM | 3.19 µM | 7.02 µM | 1.39 µM |  |  |  | 
2 | Nc1ncnc2c1c(-c1ccoc1)cn2[C@H]1C[C@H](O)[C@@H](CO)O1 | < 10 |  | > 44 µM | < 10 | 24 µM |  |  |  | 5.26 µM |  |  |  | 
3 | Nc1ncnc2c1c(-c1ccccc1)cn2[C@@H]1O[C@H](CO)[C@@H](O)[C@@H]1F | < 10 |  | > 44 µM | < 10 | 26.4 µM |  |  |  | 43.5 µM |  |  |  | 
4 | C#Cc1cn([C@@H]2O[C@H](CO)[C@@H](O)[C@@H]2O)c2ncnc(N)c12 | < 10 | 9.86 µM | 17.4 µM | < 10 | 1.54 µM | > 10 µM | 3.77 µM | > 10 µM | 1.75 µM |  |  |  | 
5 | C[C@@]1(O)[C@H](O)[C@@H](CO)O[C@H]1n1cc(-c2ccsc2)c2c(N)ncnc21 | < 10 |  | > 44 µM | < 10 | 36.3 µM |  |  |  | 15.5 µM |  |  |  | 
6 | C[C@@]1(O)[C@H](O)[C@@H](CO)O[C@H]1n1cc(-c2ccc3ccccc3c2)c2c(N)ncnc21 | < 10 |  | 20.1 µM | < 10 | 4.91 µM | > 10 µM | > 10 µM | 3.95 µM | 5.31 µM |  |  |  | 
7 | Nc1ncnc2c1c(-c1cn[nH]c1)cn2[C@@H]1O[C@H](CO)[C@@H](O)[C@@H]1F | < 10 |  | > 44 µM | < 10 | 22.4 µM | > 10 µM | > 10 µM | 9.07 µM | 8.45 µM |  |  |  | 
8 | C[C@@]1(O)[C@H](O)[C@@H](CO)O[C@H]1n1cc(-c2cccc3ccccc23)c2c(N)ncnc21 | < 10 |  | > 44 µM | < 10 | 24.7 µM |  |  |  | 24.1 µM |  |  |  | 
9 | Nc1ncnc2c1c(-c1ccoc1)cn2[C@@H]1O[C@H](CO)[C@@H](O)[C@@H]1F | < 10 |  | > 44 µM | < 10 | 37 µM |  |  |  | 17 µM |  |  |  | 
10 | Nc1ncnc2c1c(-c1ccsc1)cn2[C@@H]1O[C@H](CO)[C@@H](O)[C@@H]1O | < 10 | > 15 µM | > 44 µM | < 10 | 37.8 µM | 13 µM | 7.03 µM | 3.1 µM | 34 µM |  |  |  | 
11 | C[C@@]1(O)[C@H](O)[C@@H](CO)O[C@H]1n1cc(-c2ccccc2)c2c(N)ncnc21 | < 10 |  | > 44 µM | < 10 | 35.4 µM |  |  |  | 27.1 µM |  |  |  | 
12 | Nc1ncnc2c1c(-c1ccco1)cn2[C@H]1C[C@H](O)[C@@H](CO)O1 | < 10 |  | > 44 µM | < 10 | 11.1 µM |  |  |  | 4.16 µM |  |  |  | 
13 | Nc1ncnc2c1c(-c1cccs1)cn2[C@@H]1O[C@H](CO)[C@@H](O)[C@@H]1F | < 10 | > 10 µM | 42.9 µM | < 10 | 2.8 µM | > 10 µM | 5.6 µM | 7.5 µM | 4.07 µM |  |  |  | 
14 | Nc1ncnc2c1c(-c1ccco1)cn2[C@@H]1O[C@H](CO)[C@@H](O)[C@@H]1O | < 10 | 6.62 µM | > 44 µM | < 10 | 3.41 µM | > 10 µM | 7.62 µM | 6.64 µM | 3.02 µM |  |  |  | 
15 | C[C@@]1(O)[C@H](O)[C@@H](CO)O[C@H]1n1cc(-c2ccco2)c2c(N)ncnc21 | < 10 |  | 49.6 µM | < 10 |  |  |  |  | 8.96 µM | 8.89 µM | 6.08 µM | 9.05 µM | > 10 µM
16 | C[C@@]1(O)[C@H](O)[C@@H](CO)O[C@H]1n1cc(-c2cccs2)c2c(N)ncnc21 | < 10 |  | 48.1 µM | < 10 |  |  |  |  | 14.2 µM |  |  |  | 
17 | C[C@@]1(O)[C@H](O)[C@@H](CO)O[C@H]1n1cc(-c2ccoc2)c2c(N)ncnc21 | < 10 |  | > 44 µM | < 10 | 18.3 µM |  |  |  | 12.3 µM |  |  |  | 
18 | Nc1ncnc2c1c(-c1ccco1)cn2[C@@H]1O[C@H](CO)[C@@H](O)[C@@H]1F | < 10 |  | > 44 µM | < 10 | 15.7 µM |  |  |  | 12.1 µM | 8.52 µM | > 10 µM | 8.49 µM | > 10 µM
19 | Nc1ncnc2c1c(-c1cccs1)cn2[C@H]1C[C@H](O)[C@@H](CO)O1 | < 10 |  | > 44 µM | < 10 | 7.58 µM |  |  |  | 5.16 µM |  |  |  | 
20 | C[C@@]1(O)[C@H](O)[C@@H](CO)O[C@H]1n1cc(-c2cc3ccccc3o2)c2c(N)ncnc21 | < 10 |  | 29.4 µM | < 10 | 6.15 µM | > 10 µM | > 10 µM | 7.81 µM | 6.13 µM |  |  |  | 
21 | Nc1ncnc2c1c(-c1ccsc1)cn2[C@@H]1O[C@H](CO)[C@@H](O)[C@@H]1F | < 10 |  | 24.4 µM | < 10 | 10.9 µM |  |  |  | 10.8 µM |  |  |  | 
22 | Nc1ncnc2c1c(-c1ccccc1)cn2[C@@H]1O[C@H](CO)[C@@H](O)[C@@H]1O | < 10 |  | > 44 µM | < 10 | > 44 µM |  |  |  | > 44 µM |  |  |  | 
23 | Nc1ncnc2c1c(-c1ccsc1)cn2[C@H]1C[C@H](O)[C@@H](CO)O1 | < 10 |  | > 44 µM | < 10 | 11.4 µM |  |  |  | 5.91 µM |  |  |  | 
24 | Nc1ncnc2c1c(-c1cccs1)cn2[C@@H]1O[C@H](CO)[C@@H](O)[C@@H]1O | < 10 | 12.2 µM | > 44 µM | < 10 | 35.3 µM | 13.5 µM | 5.38 µM | 4.25 µM | 20.6 µM |  |  |  | 
25 | COc1ccc(-c2cn([C@@H]3O[C@H](CO)[C@@H](O)[C@@]3(C)O)c3ncnc(N)c23)cc1 | < 10 |  | > 44 µM | < 10 | 12 µM |  |  |  | 9.44 µM |  |  |  | 
26 | Nc1ncnc2c1c(-c1ccoc1)cn2[C@@H]1O[C@H](CO)[C@@H](O)[C@@H]1O | < 10 | 6.1 µM | > 44 µM | < 10 | 25.2 µM | > 10 µM | 8.36 µM | 4.67 µM | 22.5 µM |  |  |  | 

— ChEMBL document CHEMBL2069282, “Sugar-modified derivatives of cytostatic 7-(het)aryl-7-deazaadenosines: 2'-C-methylribonucleosides, 2'-deoxy-2'-fluoroarabinonucleosides, arabinonucleosides and 2'-deoxyribonucleosides” (Bioorg Med Chem, 2012)
